Measured values: ChEMBL document CHEMBL3997773, “Synthesis of C-4-Substituted Steviol Derivatives and Their Inhibitory Effects against Hepatitis B Virus” (J Nat Prod, 2016)
Calls of active or inactive are those of the source. The rule behind the calls is not given here.

How the values were obtained:
[1] = test system: Hepatitis B virus subtype adw2; assay: Antiviral activity against Hepatitis B virus subtype adw2 infected in human HuH7 cells assessed as inhibition of viral DNA replication after 3 days by RT-PCR method; type: functional, cell-based
Summary of the method: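 HBV-expressing Huh7 cells were dosed at 2.5, 5 or 10 μg/mL for 3 days. Viral DNA was isolated from virion particles in the conditioned medium and quantified by real-time PCR. Mean ± SD, n = 3, compared with untreated cells.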

[2] = test system: Hepatitis B virus subtype adw2; assay: Antiviral activity against Hepatitis B virus subtype adw2 infected in human HuH7 cells assessed as reduction in precore/pregenomic RNA level at 2.5 to 10 ug/ml after 2 days by northern blot method; type: functional, cell-based
Summary of the method: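 After pHBV1.2 transfection of Huh7 cells for 2 days, cells were treated at 2.5, 5 or 10 μg/mL for 2 more days. Total RNA was Northern-blotted with an HBV whole-genome DNA probe. GAPDH served as loading control and β-gal marked transfection efficiency. Bands from three experiments were quantified by densitometry and normalized to GAPDH.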

[3] = Antiviral activity against Hepatitis B virus subtype adw2 infected in human HuH7 cells assessed as reduction in HBcAg level at 2.5 ug/ml after 2 days by immunoblot method relative to control; type: functional
Summary of the method: (§1)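 Huh7 cells were transfected with pHBV1.2 (1.2-fold HBV adw2 genome) for 2 days, then exposed to 2.5, 5 or 10 μg/mL for another 2 days. Whole-cell protein was extracted with protease inhibitors. SHBs, HBcAg and HBx were detected by immunoblot, with α-tubulin for comparison.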

[4] = Antiviral activity against Hepatitis B virus subtype adw2 infected in human HuH7 cells assessed as reduction in HBx level at 5 ug/ml after 2 days by immunoblot method relative to control; type: functional; summary of the method: as §1
Huh-7 [5] = assay: Decrease in NF-kB p65 protein expression in human HuH7 cells transfected with pHBV1.2 at 5 ug/ml after 2 days by immunoblot method relative to control; type: functional
Summary of the method: (§2)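 Huh7 cells were transfected with pHBV1.2 for 2 days, then treated at 2.5, 5 or 10 μg/mL for another 2 days. Whole-cell protein was extracted with protease inhibitors. NF-κB p65/p50, phospho-p65, IKKα/β and IκBα/phospho-IκBα were detected by immunoblot. Blots are representative of three experiments.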

Huh-7 [6] = assay: Effect on NF-kB p50 protein expression in human HuH7 cells transfected with pHBV1.2 at 2.5 ug/ml after 2 days by immunoblot method relative to control; type: functional
Summary of the method: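 HBV adw2 genome plasmid pHBV1.2 transfected into Huh7 for 2 days, then 2.5, 5 or 10 μg/mL for another 2 days. Whole-cell protein extracted with protease inhibitors, then SDS-PAGE immunoblot for NF-κB and MAPK pathway proteins. Blots are representative of three sets of experiments.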

Huh-7 [7] = assay: Decrease in NF-kB p50 protein expression in human HuH7 cells transfected with pHBV1.2 at 5 ug/ml after 2 days by immunoblot method relative to control; type: functional; summary of the method: as §2
Huh-7 [8] = assay: Decrease in IKKbeta protein expression in human HuH7 cells transfected with pHBV1.2 at 2.5 ug/ml after 2 days by immunoblot method relative to control; type: functional; summary of the method: as §2
Huh-7 [9] = assay: Decrease in IKKbeta protein expression in human HuH7 cells transfected with pHBV1.2 at 5 ug/ml after 2 days by immunoblot method relative to control; type: functional; summary of the method: as §2
[10] = target: Transcription factor p65 (Homo sapiens) (UniProt Q04206); assay: Decrease in NF-kB p65 phosphorylation in human HuH7 cells transfected with pHBV1.2 at 2.5 ug/ml after 2 days by immunoblot method relative to control; type: cell-based; summary of the method: as §2
Transcription factor p65 (Homo sapiens), sequence (Q04206 whole entry): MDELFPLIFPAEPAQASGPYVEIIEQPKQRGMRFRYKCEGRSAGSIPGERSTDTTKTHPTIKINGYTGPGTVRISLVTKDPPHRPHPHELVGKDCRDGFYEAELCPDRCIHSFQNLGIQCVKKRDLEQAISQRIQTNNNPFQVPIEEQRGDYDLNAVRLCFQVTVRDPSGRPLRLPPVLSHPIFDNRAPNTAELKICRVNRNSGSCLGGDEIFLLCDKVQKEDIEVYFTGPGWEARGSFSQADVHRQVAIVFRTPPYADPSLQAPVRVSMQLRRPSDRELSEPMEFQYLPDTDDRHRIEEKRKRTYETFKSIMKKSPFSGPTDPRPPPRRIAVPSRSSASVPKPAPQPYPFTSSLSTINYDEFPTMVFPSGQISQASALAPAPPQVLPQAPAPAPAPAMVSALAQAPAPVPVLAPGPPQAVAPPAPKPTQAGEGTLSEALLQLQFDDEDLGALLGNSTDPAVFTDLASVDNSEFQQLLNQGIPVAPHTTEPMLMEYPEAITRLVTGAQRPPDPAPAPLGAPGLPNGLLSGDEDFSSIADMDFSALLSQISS

[11] = target: T1, NF-kappa-B inhibitor alpha (Homo sapiens) (UniProt P25963); assay: Decrease in IKBalpha phosphorylation in human HuH7 cells transfected with pHBV1.2 at 5 ug/ml after 2 days by immunoblot method relative to control; type: cell-based; summary of the method: as §2
T1 sequence (whole entry): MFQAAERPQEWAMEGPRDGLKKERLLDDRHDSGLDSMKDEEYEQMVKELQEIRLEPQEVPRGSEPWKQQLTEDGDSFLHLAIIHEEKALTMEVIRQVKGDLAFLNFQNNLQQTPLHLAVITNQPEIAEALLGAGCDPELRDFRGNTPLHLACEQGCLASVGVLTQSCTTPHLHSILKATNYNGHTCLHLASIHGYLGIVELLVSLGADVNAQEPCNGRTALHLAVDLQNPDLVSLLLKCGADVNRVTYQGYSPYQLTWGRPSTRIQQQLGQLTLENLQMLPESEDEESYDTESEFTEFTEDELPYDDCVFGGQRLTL

[12] = target: T1, NF-kappa-B inhibitor alpha (Homo sapiens); assay: Decrease in IKBalpha phosphorylation in human HuH7 cells transfected with pHBV1.2 at 10 ug/ml after 2 days by immunoblot method relative to control; type: cell-based; summary of the method: as §2
Huh-7 [13] = assay: Decrease in IKBalpha protein expression in human HuH7 cells transfected with pHBV1.2 at 5 ug/ml after 2 days by immunoblot method relative to control; type: functional; summary of the method: as §2
[14] = test system: Hepatitis B virus subtype adw2; assay: Antiviral activity against Hepatitis B virus subtype adw2 infected in human HuH7 cells cotransfected with pCMV-p65 assessed as inhibition of viral DNA replication at 10 ug/ml after 2 days by RT-PCR method; type: functional, cell-based
Summary of the method: (§3)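 Huh7 cells were cotransfected with pHBV1.2 and, where stated, 0.5 or 2.5 μg pCMV-p65 (or empty vector) for 2 days, then treated at 10 μg/mL for 2 days. In separate wells, HBV-expressing cells received 10 μg/mL with or without anisomycin (10 μM) for 2 days. Secreted viral particles were kit-isolated and HBV DNA was measured by real-time PCR, n = 3.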

[15] = Antiviral activity against Hepatitis B virus subtype adw2 infected in human HuH7 cells assessed as inhibition of viral DNA replication at 10 ug/ml after 2 days by RT-PCR method relative to control; type: functional; conditions: Huh-7, 48 h; summary of the method: as §3
Huh-7 [16] = assay: Decrease in SAPK/JNK protein expression in human HuH7 cells transfected with pHBV1.2 at 2.5 to 10 ug/ml after 2 days by immunoblot method
Huh-7 [17] = assay: Effect on p38 MAPK protein expression in human HuH7 cells transfected with pHBV1.2 at 2.5 ug/ml after 2 days by immunoblot method relative to control
[18] = Selectivity index, ratio of TC50 for human HepG2.2.15 cells to IC50 for Hepatitis B virus subtype adw2 infected in human HuH7 cells assessed as inhibition of HBsAg secretion
[19] = Selectivity index, ratio of TC50 for human HepG2.2.15 cells to IC50 for Hepatitis B virus subtype adw2 infected in human HepG2.2.15 cells assessed as inhibition of HBeAg secretion
[20] = Selectivity index, ratio of TC50 for human HepG2.2.15 cells to IC50 for Hepatitis B virus subtype adw2 infected in human HuH7 cells assessed as inhibition of viral DNA replication

C=C1C[C@@]23CC[C@H]4[C@@](C)(CCC[C@@]4(C)NC(=O)NCCCC)[C@@H]2CC[C@]1(O)C3
inhibition [1]: Dose-dependent effect | Activity [2]: Active | fold change (FC) [3]: 0.78 | fold change (FC) [4]: 0.87 | fold change (FC) (Huh-7 [5]): 0.88 | fold change (FC) (Huh-7 [6]): 1.01 | fold change (FC) (Huh-7 [7]): 0.97 | fold change (FC) (Huh-7 [8]): 0.99 | fold change (FC) (Huh-7 [9]): 0.97 | fold change (FC) [10]: 0.95 | fold change (FC) [11]: 0.94 | fold change (FC) [12]: 0.25 | fold change (FC) (Huh-7 [13]): 0.94 | inhibition [14]: inactive | inhibition at 10 µg/mL [15]: 38% | Activity (Huh-7 [16]): Active | fold change (FC) (Huh-7 [17]): 1.01 | selectivity ratio [18]: 41.4 | selectivity ratio [19]: 47.7 | selectivity ratio [20]: 57.7
